pEC50: −log10 of the molar value.
Tests used:
MT4 = assay: Antiproliferative activity against human MT4 cells after 96 hrs by MTT assay; assay type: functional, cell-based; conditions: MT4, 96 h
How it was run: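 Exponentially growing MT-4 cells (CD4+ human T-cells carrying integrated HTLV-1 genome), seeded at 1×10^5 cells/mL in RPMI-1640 with 10% FCS and antibiotics. Serial dilutions of compound (DMSO stock 100 mM, diluted in medium), 37 °C, 5% CO₂, 96 h. Viability read by MTT. 50% inhibition versus untreated controls by linear regression. Mean ± SD of three independent determinations.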

HL-60(TB) = assay: Growth inhibition of human HL-60(TB) cells after 48 hrs by sulforhodamine B assay; assay type: functional; conditions: HL-60, 48 h
How it was run: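 NCI 60-cell-line screen, HL-60(TB) included. Compound given at five 10-fold dilutions from 10^-4 to 10^-8 M. Cells exposed for the last 48 h of a 72 h incubation. Growth or viability estimated by sulforhodamine B protein assay. GI50 is the concentration giving 50% growth inhibition. Values outside the tested range are reported as greater or less than the highest or lowest concentration.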

K562 = assay: Growth inhibition of human K562 cells after 48 hrs by sulforhodamine B assay; assay type: functional; conditions: K562, 48 h
How it was run: (§1)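 NCI 60-cell-line screen. Compounds tested at five 10-fold dilutions from 10^-4 to 10^-8 M. Cells exposed for the last 48 h of a 72 h incubation, growth estimated by sulforhodamine B protein assay. GI50 is the concentration giving 50% growth inhibition. Values beyond the tested range are expressed as greater or lesser than the extreme concentration.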

[1] = Growth inhibition of human MOLT4 cells after 48 hrs by sulforhodamine B assay; assay type: functional; conditions: MOLT-4, 48 h; how it was run: as §1
[2] = Growth inhibition of human RPMI8226 cells after 48 hrs by sulforhodamine B assay; assay type: functional; conditions: RPMI-8226, 48 h
SR = assay: Growth inhibition of human SR cells after 48 hrs by sulforhodamine B assay; assay type: functional
[3] = Growth inhibition of human EKVX cells after 48 hrs by sulforhodamine B assay; assay type: functional; how it was run: as §1
HOP-62 = assay: Growth inhibition of human HOP62 cells after 48 hrs by sulforhodamine B assay; assay type: functional; conditions: HOP-62, 48 h; how it was run: as §1
[4] = Growth inhibition of human HOP92 cells after 48 hrs by sulforhodamine B assay; assay type: functional; conditions: HOP-92, 48 h; how it was run: as §1
NCI-H23 = assay: Growth inhibition of human NCI-H23 cells after 48 hrs by sulforhodamine B assay; assay type: functional; conditions: NCI-H23, 48 h; how it was run: as §1
NCI-H322M = assay: Growth inhibition of human NCI-H322M cells after 48 hrs by sulforhodamine B assay; assay type: functional; how it was run: as §1
NCI-H460 = assay: Growth inhibition of human NCI-H460 cells after 48 hrs by sulforhodamine B assay; assay type: functional; conditions: NCI-H460, 48 h; how it was run: as §1
NCI-H522 = assay: Growth inhibition of human NCI-H522 cells after 48 hrs by sulforhodamine B assay; assay type: functional; conditions: NCI-H522, 48 h; how it was run: as §1
[5] = Growth inhibition of human COLO205 cells after 48 hrs by sulforhodamine B assay; assay type: functional; conditions: COLO 205, 48 h; how it was run: as §1
HCT-116 = assay: Growth inhibition of human HCT116 cells after 48 hrs by sulforhodamine B assay; assay type: functional; conditions: HCT-116, 48 h; how it was run: as §1
HT-29 = assay: Growth inhibition of human HT-29 cells after 48 hrs by sulforhodamine B assay; assay type: functional; conditions: HT-29, 48 h; how it was run: as §1
KM12 = assay: Growth inhibition of human KM12 cells after 48 hrs by sulforhodamine B assay; assay type: functional; conditions: KM12, 48 h; how it was run: as §1
SW-620 = assay: Growth inhibition of human SW620 cells after 48 hrs by sulforhodamine B assay; assay type: functional; conditions: SW-620, 48 h
SF-268 = assay: Growth inhibition of human SF268 cells after 48 hrs by sulforhodamine B assay; assay type: functional; conditions: SF-268, 48 h
[6] = Growth inhibition of human SF295 cells after 48 hrs by sulforhodamine B assay; assay type: functional; conditions: SF-295, 48 h
SNB-19 = assay: Growth inhibition of human SNB19 cells after 48 hrs by sulforhodamine B assay; assay type: functional; conditions: SNB-19, 48 h
U-251 = assay: Growth inhibition of human U251 cells after 48 hrs by sulforhodamine B assay; assay type: functional; conditions: U-251, 48 h
[7] = Growth inhibition of human LOXIMVI cells after 48 hrs by sulforhodamine B assay; assay type: functional; conditions: LOX IMVI; how it was run: as §1
Malme-3M = assay: Growth inhibition of human MALME-3M cells after 48 hrs by sulforhodamine B assay; assay type: functional; how it was run: as §1
M14 = assay: Growth inhibition of human M14 cells after 48 hrs by sulforhodamine B assay; assay type: functional; conditions: M14, 48 h; how it was run: as §1
MDA-MB-435 = assay: Growth inhibition of human MDA-MB-435 cells after 48 hrs by sulforhodamine B assay; assay type: functional; conditions: MDA-MB-435, 48 h; how it was run: as §1
SK-MEL-2 = assay: Growth inhibition of human SK-MEL-2 cells after 48 hrs by sulforhodamine B assay; assay type: functional; conditions: SK-MEL-2, 48 h
SK-MEL-28 = assay: Growth inhibition of human SK-MEL-28 cells after 48 hrs by sulforhodamine B assay; assay type: functional; conditions: SK-MEL-28, 48 h
OVCAR-4 = assay: Growth inhibition of human OVCAR4 cells after 48 hrs by sulforhodamine B assay; assay type: functional; conditions: OVCAR-4, 48 h; how it was run: as §1
OVCAR-5 = assay: Growth inhibition of human OVCAR5 cells after 48 hrs by sulforhodamine B assay; assay type: functional; conditions: OVCAR-5, 48 h
[8] = Growth inhibition of human NCI-ADR-RES cells after 48 hrs by sulforhodamine B assay; assay type: functional; how it was run: as §1
SK-OV-3 = assay: Growth inhibition of human SKOV3 cells after 48 hrs by sulforhodamine B assay; assay type: functional; conditions: SK-OV-3, 48 h
ACHN = assay: Growth inhibition of human ACHN cells after 48 hrs by sulforhodamine B assay; assay type: functional; how it was run: as §1
CAKI-1 = assay: Growth inhibition of human CAKI-1 cells after 48 hrs by sulforhodamine B assay; assay type: functional; conditions: CAKI-1, 48 h; how it was run: as §1
SN12C = assay: Growth inhibition of human SN12C cells after 48 hrs by sulforhodamine B assay; assay type: functional
UO-31 = assay: Growth inhibition of human UO31 cells after 48 hrs by sulforhodamine B assay; assay type: functional; conditions: UO-31, 48 h
PC-3 = assay: Growth inhibition of human PC3 cells after 48 hrs by sulforhodamine B assay; assay type: functional; conditions: PC-3, 48 h
DU-145 = assay: Growth inhibition of human DU145 cells after 48 hrs by sulforhodamine B assay; assay type: functional; conditions: DU-145, 48 h; how it was run: as §1
MCF7 = assay: Growth inhibition of human MCF7 cells after 48 hrs by sulforhodamine B assay; assay type: functional; conditions: MCF7, 48 h; how it was run: as §1
MDA-MB-231 = assay: Growth inhibition of human MDA-MB-231 cells after 48 hrs by sulforhodamine B assay; assay type: functional; conditions: MDA-MB-231, 48 h; how it was run: as §1
[9] = Growth inhibition of human BT549 cells after 48 hrs by sulforhodamine B assay; assay type: functional; conditions: BT-549, 48 h; how it was run: as §1
T47D = assay: Growth inhibition of human T47D cells after 48 hrs by sulforhodamine B assay; assay type: functional
MDA-MB-468 = assay: Growth inhibition of human MDA-MB-468 cells after 48 hrs by sulforhodamine B assay; assay type: functional; conditions: MDA-MB-468, 48 h; how it was run: as §1

## COc1ccc(-c2[nH]c3ccccc3c2/C=C(\C#N)S(=O)(=O)c2ccccc2)cc1
MT4
  pEC50: 6.70
HL-60(TB)
  GI50: 294 nM
K562
  GI50: 535 nM
[1]
  GI50: 871 nM
[2]
  GI50: 2100 nM
SR
  GI50: 350 nM
[3]
  GI50: 1300 nM
HOP-62
  GI50: 1000 nM
[4]
  GI50: 2300 nM
NCI-H23
  GI50: 932 nM
NCI-H322M
  GI50: 1500 nM
NCI-H460
  GI50: 404 nM
NCI-H522
  GI50: 3000 nM
[5]
  GI50: 254 nM
HCT-116
  GI50: 399 nM
HT-29
  GI50: 314 nM
KM12
  GI50: 374 nM
SW-620
  GI50: 506 nM
SF-268
  GI50: 1100 nM
[6]
  GI50: 500 nM
SNB-19
  GI50: 863 nM
U-251
  GI50: 473 nM
[7]
  GI50: 1300 nM
Malme-3M
  GI50: 1200 nM
M14
  GI50: 383 nM
MDA-MB-435
  GI50: 203 nM
SK-MEL-2
  GI50: 18100 nM
SK-MEL-28
  GI50: 1800 nM
OVCAR-4
  GI50: 578 nM
OVCAR-5
  GI50: 1900 nM
[8]
  GI50: 428 nM
SK-OV-3
  GI50: 528 nM
ACHN
  GI50: 1900 nM
CAKI-1
  GI50: 997 nM
SN12C
  GI50: 1500 nM
UO-31
  GI50: 4700 nM
PC-3
  GI50: 557 nM
DU-145
  GI50: 450 nM
MCF7
  GI50: 398 nM
MDA-MB-231
  GI50: 649 nM
[9]
  GI50: 1600 nM
T47D
  GI50: 533 nM
MDA-MB-468
  GI50: < 10 nM

## CCOC(=O)C(=Cc1c(-c2ccccc2)[nH]c2ccccc12)C(=O)OCC
MT4
  pEC50: 5.64
HL-60(TB)
  GI50: 4400 nM
K562
  GI50: 3600 nM
[1]
  GI50: 3900 nM
[2]
  GI50: 219 nM
SR
  GI50: 2100 nM
[3]
  GI50: 12400 nM
HOP-62
  GI50: 5500 nM
[4]
  GI50: 8800 nM
NCI-H23
  GI50: 2900 nM
NCI-H322M
  GI50: 12700 nM
NCI-H460
  GI50: 3800 nM
NCI-H522
  GI50: 3400 nM
[5]
  GI50: 4900 nM
HCT-116
  GI50: 4300 nM
HT-29
  GI50: 4600 nM
KM12
  GI50: 3500 nM
SW-620
  GI50: 5600 nM
SF-268
  GI50: 6800 nM
[6]
  GI50: 7600 nM
SNB-19
  GI50: 23900 nM
U-251
  GI50: 4900 nM
[7]
  GI50: 5600 nM
Malme-3M
  GI50: 8900 nM
M14
  GI50: 4200 nM
MDA-MB-435
  GI50: 3400 nM
SK-MEL-2
  GI50: 4700 nM
SK-MEL-28
  GI50: 7700 nM
OVCAR-4
  GI50: 10500 nM
OVCAR-5
  GI50: 18500 nM
[8]
  GI50: 2900 nM
SK-OV-3
  GI50: 13600 nM
ACHN
  GI50: 4400 nM
CAKI-1
  GI50: 10300 nM
SN12C
  GI50: 5100 nM
UO-31
  GI50: 4000 nM
PC-3
  GI50: 3300 nM
DU-145
  GI50: 9700 nM
MCF7
  GI50: 4500 nM
MDA-MB-231
  GI50: 5800 nM
[9]
  GI50: 5300 nM
T47D
  GI50: 2700 nM
MDA-MB-468
  GI50: 3100 nM

Reference: ChEMBL document CHEMBL3616442, “Unconventional Knoevenagel-type indoles: Synthesis and cell-based studies for the identification of pro-apoptotic agents” (Eur J Med Chem, 2015)
